Measurements of several laboratories.
PDGFRA: Platelet-derived growth factor receptor alpha (PDGFRA, Homo sapiens, UniProt P16234)
PDGFRA D842V: Platelet-derived growth factor receptor alpha (PDGFRA, Homo sapiens, UniProt P16234, D842V)

| SMILES | target | assay | setting | quantity | value |
| --- | --- | --- | --- | --- | --- |
| CC(C)(C)c1nc(-c2cccc(NS(=O)(=O)c3c(F)cccc3F)c2F)c(-c2ccnc(N)n2)s1 | PDGFRA | enzyme activity, inhibitor, radiometric | 1 µM | remaining activity | 103% |
| COc1cc2ncnc(Nc3ccc(Oc4ccccc4)c(C)c3C)c2cc1OC | PDGFRA D842V | enzyme activity, inhibitor | 1 µM | inhibition | 3% |
| O=C(N1CCS(=O)(=O)CC1)N1C[C@H](c2ccc(OC(F)(F)F)cc2)C[C@H](c2nc(C3CC3)no2)C1 | PDGFRA | cell-free assay, competition with immobilised ligand | 1 µM | remaining binding | 100% |
| COc1cc(Nc2cnc(C#N)c(O[C@H](C)CN(C)C)n2)ncc1-c1cnn(C)c1 | PDGFRA | enzyme activity, inhibitor, radiometric | 1 µM | remaining activity | 60% |
| CN(C)C(=O)Cn1cc(-c2nc([C@@](C)(c3ccc(-c4cnc(N)nc4)cc3)C3CC3)no2)cn1 | PDGFRA | cell-free assay, competition with immobilised ligand | 1 µM | remaining binding | 100% |
| COc1cc(/C=C/C(=O)CC(=O)/C=C/c2ccc(O)c(OC)c2)ccc1O | PDGFRA | enzyme activity, inhibitor | 1 µM | activity vs control | 92% |
| COc1ccc2c(c1)O[C@H](c1ccc(OC)c(OC)c1)C[C@@H]2NC(=O)C1(c2ccc3c(c2)OC(F)(F)O3)CC1 | PDGFRA | cell-free assay, competition with immobilised ligand | 1 µM | remaining binding | 87% |
| O=C1NC(=O)c2cc(Nc3ccc(F)cc3)c(Nc3ccc(F)cc3)cc21 | PDGFRA | cell-free assay, inhibitor | 0.5 µM | remaining signal | 101% |
| Cc1cc(NC(=O)c2cccc3cc(-c4cccc5[nH]nc(N)c45)ccc23)ccc1F | PDGFRA D842V | enzyme activity, inhibitor | 0.1 µM | activity vs control | 28% |
| COc1cc2ncnc(Nc3ccc(Oc4ccccc4)cc3C)c2cc1OC | PDGFRA | enzyme activity, inhibitor | 1 µM | inhibition | 9% |
| CC/C(=N\NC(=O)NCc1cccc(O)c1)c1ccc(O)c(C)c1O | Platelet-derived growth factor receptor alpha (PDGFRA, Homo sapiens, UniProt P16234, V561D) | enzyme activity, inhibitor | 0.1 µM | inhibition | 0.9% |
| FC(F)(F)Oc1cccc(-c2cnc3ccc(-c4ccncc4)nn23)c1 | PDGFRA | enzyme activity, inhibitor, radiometric | 1 µM | activity vs control | 70% |
| CS(=O)(=O)CCNCc1ccc(-c2ccc3ncnc(Nc4ccc(OCc5cccc(F)c5)c(Cl)c4)c3c2)o1 | PDGFRA | cell-free assay | 0.5 µM | remaining signal | 108% |
| CCc1ccccc1C(=O)Nc1n[nH]c2c(C)c(F)c(C3C(C#N)=C(C)N(C)C(C)=C3C#N)cc12 | PDGFRA | cell-free assay, competition with immobilised ligand | 1 µM | remaining binding | 100% |
| Cc1ccc(NC(=O)c2ccc(C)c(C(F)(F)F)c2)cc1C#Cc1nn(C2CCC(O)CC2)c2ncnc(N)c12 (stereo not shown) | PDGFRA | cell-free assay, inhibitor | 10 µM | remaining signal | 60% |
| Cc1nc(Cc2cccc(C(F)(F)F)c2)sc1-c1ccc(C(N)=O)nc1 | PDGFRA | cell-free assay, competition with immobilised ligand | 1 µM | remaining binding | 88% |
| Cc1sc(C(=O)NC2COC2)cc1-n1cc(NC(=O)Nc2c(F)cccc2Cl)cn1 | PDGFRA | enzyme activity, inhibitor | 10 µM | remaining activity | 114% |
| Cc1ccc(C(=O)NCc2ccsc2)cc1C#Cc1cn(C(C)C)c2ncnc(N)c12 | PDGFRA | enzyme activity, inhibitor | 1 µM | activity vs control | 4% |
| Cc1cnc(NC2CCOCC2)nc1-n1cnc(C(=O)NC(CN)c2cc(F)cc(Cl)c2)c1 (stereo not shown) | PDGFRA | enzyme activity, inhibitor, radiometric | 1 µM | remaining activity | 94% |
| Oc1ccc(-c2nc(-c3ccncc3)c(-c3ccc(F)cc3)[nH]2)cc1 | PDGFRA | cell-free assay | 0.5 µM | remaining signal | 98.8% |
| N#CC1(c2ccccn2)CCN(Cc2cc(C(=O)N3CCCC3)c(=O)n3ccccc23)CC1 | PDGFRA | cell-free assay, competition with immobilised ligand | 1 µM | remaining binding | 97% |
| O=C1Nc2ccc(Cl)cc2C1=Cc1cc(Cl)c(O)c(Cl)c1 | PDGFRA | cell-free assay | 0.5 µM | remaining signal | 70.3% |
| Cc1ccc(C(=O)Nc2ccc(CN3CCN(C)CC3)c(C(F)(F)F)c2)cc1C#Cc1cnc2cccnn12 | PDGFRA | enzyme activity, inhibitor | 23.5 nM | remaining activity | 5.3% |
| CNC(=O)Nc1ccc2c(c1)[C@@]1(CC2)OC(=O)N(CC(=O)N(Cc2ccc(F)cc2)[C@@H](C)C(F)(F)F)C1=O | PDGFRA | cell-free assay, competition with immobilised ligand | 1 µM | remaining binding | 83% |
| COc1cc(-c2cc(-c3ccc(N4CCNCC4)cc3)cnc2N)cc(OC)c1OC | Platelet-derived growth factor receptor alpha (PDGFRA, Homo sapiens, UniProt P16234, T674I) | enzyme activity, inhibitor | 1 µM | inhibition | 4% |
| CCCOc1ccc(OC)c(F)c1C(=O)c1ccc(C(=O)N[C@@H]2CNC[C@H]2NC(=O)c2ccc3[nH]ncc3c2)cc1 | PDGFRA D842V | enzyme activity, inhibitor | 10 µM | remaining activity | 12% |
| Cc1nccc(COC(=O)N2C[C@@H]3[C@@H](CNC(=O)c4ccc5[nH]nnc5c4)[C@@H]3C2)n1 | PDGFRA | cell-free assay, competition with immobilised ligand | 1 µM | remaining binding | 80% |
| CNC(=O)c1cc(Oc2ccc(NC(=O)Nc3ccc(Cl)c(C(F)(F)F)c3)cc2)ccn1 | PDGFRA D842V | enzyme activity, inhibitor | 10 µM | inhibition | 99% |
